Data taken from article PMC5896666 (Drug Design, Development and Therapy, 2018).
pIC50: −log10 of the molar value.

Legend:
[1] = system: ROS production in EJ cells; assay: Intracellular reactive oxygen species detection; type: cell-based, human; settings: 1.0 μM, 24 h, DCFH-DA, fluorescence microplate reader
Procedure, shortened: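 EJ cells, with or without 2 h pretreatment with 5 mM NAC, were given 1.0 μM test compound for 24 h. After PBS washes, loaded with 10 μM DCFH-DA for 30 min at 37 °C and washed again. Imaged by fluorescence microscopy and quantified on a plate reader (ex 485/em 520 nm). Values given as percent of control.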

EJ cells [2] = assay: Annexin V-FITC/PI staining flow cytometry of apoptosis; type: cell-based, human; settings: for Percentage of apoptotic cells (Annexin V-FITC/PI flow cytometry) / Effect of caspase inhibitors on induced apoptosis: 1.0 μM, 24 h; for Percentage of apoptotic cells (Annexin V-FITC/PI flow cytometry): mean ± SD; for Effect of caspase inhibitors on induced apoptosis: with 20 μM Z-LEHD-FMK or z-DEVD-fmk (Ac-DEVD-CHO)
Procedure, shortened: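 EJ cells were seeded at 1×10^6 per well, left overnight, then given 1.0 μM test compound for 24 h. Some wells also received 20 μM caspase-3 (Ac-DEVD-CHO) or caspase-9 (Z-LEHD-FMK) inhibitor, or a 2 h pretreatment with 5 mM NAC. Harvested cells were stained with Annexin V-FITC/PI and read by flow cytometry for percent apoptotic cells. Mean ± SD of triplicates.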

EJ cells [3] = assay: Colony-formation assay; type: cell-based, human; settings: 1.0 μM, 24 h, then 10 days growth
Procedure, shortened: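 EJ cells at 1×10^6 per well given 1.0 μM test compound for 24 h. Harvested and replated at 5×10^2 cells per well in fresh 10% FBS medium, then grown 10 days. Colonies fixed, stained with 1% crystal violet in 10% methanol and counted blinded under a microscope. Mean ± SD of triplicates.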

EJ cells [4] = assay: EdU incorporation assay; type: cell-based, human; settings: 1.0 μM, 24 h, then 50 μM EdU 4 h
Procedure, shortened: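 EJ cells at 5×10^3 per well treated 24 h with 1.0 μM test compound, washed, then labelled with 50 μM EdU for 4 h at 37 °C in the dark. Fixed in 4% formaldehyde 15 min at room temperature, permeabilised in 0.5% Triton X-100 20 min. Apollo cocktail 30 min, Hoechst 33342 30 min, fluorescence microscopy. Mean ± SD of triplicates.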

Bax = assay: Western blotting analysis of Bax; type: cell-based, human; settings: EJ cells, 1.0 μM, 24 h
Procedure, shortened: (§1)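 EJ cells received 1.0 μM test compound for 24 h, with or without 2 h pretreatment with 5 mM NAC. Lysed in RIPA with protease inhibitor; 30 μg protein (BCA) run on 10–12% SDS-PAGE and moved to PVDF. Blocked 30 min at room temperature in TBS, 0.1% Triton X-100, 5% milk. Primary antibody overnight at 4 °C, HRP secondary 1 h, ECL detection. GAPDH loading control.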

Bcl-2 = assay: Western blotting analysis of Bcl-2; type: cell-based, human; settings: EJ cells, 1.0 μM, 24 h
Procedure, shortened: as §1

[5] = system: human immortalized uroepithelium cell line SV-HUC-1; assay: Cell viability MTT assay; type: cell-based; settings: SV-HUC-1 normal uroepithelium cells
Procedure, shortened: (§2)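 Cells seeded at 5×10^3 per well: EJ in RPMI 1640, SV-HUC-1 in F-12K, both with 10% FBS. Test compound came from 25 mmol/L DMSO stock diluted in serum-free medium or PBS. Series run at graded concentrations for 24 h, or at 1.0 μM over varying times. MTT added for 4 h at 37 °C, formazan dissolved in DMSO, A570 read. Viability relative to untreated (100%); ≥3 repeats.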

caspase-3 = assay: Caspase-3 activity measurement in cell lysates; type: cell-based, human; settings: EJ cells, 1.0 μM, 24 h, vs control and TAT-treated cells
Procedure, shortened: (§3)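 EJ cells treated for 24 h with 1.0 μM test compound. Lysates were mixed with buffer containing pNA substrate added at 2 mM: Ac-DEVD-pNA for caspase-3, Ac-LEHD-pNA for caspase-9. Incubated 4 h at 37 °C in the dark, then absorbance read at 405 nm. Activity given as ratio of treated to untreated control cells.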

EJ cells [6] = assay: AO/EB dual staining, morphological assessment of apoptotic cells; type: cell-based, human; settings: 1.0 μM, 24 h, mean ± SD
Procedure, shortened: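 EJ cells (RPMI 1640, 10% FBS, 37 °C, 5% CO2) exposed to 1.0 μM test compound for 24 h, then trypsinised, pelleted and PBS-washed. Stained with 100 μg/mL AO and 100 μg/mL EB for 10 min at 4 °C in the dark. Scored by fluorescence microscopy for nuclear condensation and shrinkage. Apoptotic rate = apoptotic cells/total counted. Mean ± SD of triplicates.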

[7] = system: human bladder cancer EJ cell line; assay: Cell viability MTT assay; type: cell-based
Procedure, shortened: as §2

caspase-9 = assay: Caspase-9 activity measurement in cell lysates; type: cell-based, human; settings: EJ cells, 1.0 μM, 24 h, vs control and TAT-treated cells
Procedure, shortened: as §3

[8] = Equilibrium solubility assay; type: physicochemical; settings: shake-flask, distilled water pH 7.0, 37°C, UV spectrophotometry; stayed at this level for 6-24 h

Q: Which ROS production [1] does the source give for `CC(C)=CCC[C@]1(C)C=Cc2c(O)c3c(c(CC=C(C)C)c2O1)O[C@]12C(=C[C@@H]4C[C@H]1C(C)(C)O[C@@]2(C/C=C(/C)C(=O)O)C4=O)C3=O` [GA, Gambogic acid] here?
A: substantially increased

Q: And the “Percentage of apoptotic cells (Annexin V-FITC/PI flow cytometry)” value (EJ cells [2])?
A: 21.3%±2.27%

Q: And the “Effect of caspase inhibitors on induced apoptosis” value (EJ cells [2])?
A: completely suppressed

Q: What about the Colony growth (EJ cells [3]) of the same compound?
A: significantly decreased

Q: And the “Number of EdU+ cells” value (EJ cells [4])?
A: significantly reduced

Q: And the Bax expression level (Bax)?
A: upregulated

Q: And the Bcl-2 protein level (Bcl-2)?
A: not affected

Q: What about the “Effect on cell viability” value [5] of the same compound?
A: nearly unaffected

Q: And the Caspase-3 activity (caspase-3)?
A: increased

Q: What about the “Percentage of apoptotic cells (AO/EB)” value (EJ cells [6]) of the same compound?
A: 19.18%±4.35%

Q: What about the “Concentration inducing clear cytotoxic effects” value ([7]; EJ cells, MTT) of the same compound?
A: 1000 nM

Q: And the pIC50 ([7]; Homo sapiens, EJ, 24 h, read-out: 50% inhibitory concentration (IC50))?
A: 5.31

Q: What about the Caspase-9 activity (caspase-9) of the same compound?
A: increased

Q: For `CC(=O)N[C@@H](CS)C(=O)O` [NAC, N-acetyl-L-cysteine], which “Effect on apoptosis, NAC treatment alone” value (EJ cells [2]; 5 mM NAC in the absence of GA and GA-TAT) is on record?
A: did not significantly affect apoptosis

Q: Which results are given for `CC(C)=CCC[C@]1(C)C=Cc2c(O)c3c(c(CC=C(C)C)c2O1)O[C@]12C(=C[C@@H]4C[C@H]1C(C)(C)O[C@@]2(C/C=C(/C)C(=O)N[C@@H](CS)C(=O)N[C@@H](Cc1ccc(O)cc1)C(=O)NCC(=O)N[C@@H](CCCNC(=N)N)C(=O)N[C@@H](CCCCN)C(=O)N[C@@H](CCCCN)C(=O)N[C@@H](CCCNC(=N)N)C(=O)N[C@@H](CCCNC(=N)N)C(=O)N[C@@H](CCC(N)=O)C(=O)N[C@@H](CCCNC(=N)N)C(=O)N[C@@H](CCCNC(=N)N)C(=O)N[C@@H](CCCNC(=N)N)C(=O)O)C4=O)C3=O` [GA-TAT]?
A: ROS production [1]: significantly higher; Percentage of apoptotic cells (Annexin V-FITC/PI flow cytometry) (EJ cells [2]): 46.4%±4.86%; Effect of caspase inhibitors on induced apoptosis (EJ cells [2]): partially inhibited; Colony growth (EJ cells [3]): further reduced; Number of EdU+ cells (EJ cells [4]): markedly less; Bax expression level (Bax): upregulated; Stirring time at which solubility reached its peak [8]: 4 h; Bcl-2 protein level (Bcl-2): downregulated; Effect on cell viability [5]: nearly unaffected; Caspase-3 activity (caspase-3): further enhanced; Percentage of apoptotic cells (AO/EB) (EJ cells [6]): 42.15%±5.23%; Caspase-9 activity (caspase-9): further enhanced
